Columns and labels:
[1] = biological target: T1, Peroxisome proliferator-activated receptor gamma (Homo sapiens, UniProt P37231); format: cell-based, COS-1
T1 sequence (P37231 whole entry): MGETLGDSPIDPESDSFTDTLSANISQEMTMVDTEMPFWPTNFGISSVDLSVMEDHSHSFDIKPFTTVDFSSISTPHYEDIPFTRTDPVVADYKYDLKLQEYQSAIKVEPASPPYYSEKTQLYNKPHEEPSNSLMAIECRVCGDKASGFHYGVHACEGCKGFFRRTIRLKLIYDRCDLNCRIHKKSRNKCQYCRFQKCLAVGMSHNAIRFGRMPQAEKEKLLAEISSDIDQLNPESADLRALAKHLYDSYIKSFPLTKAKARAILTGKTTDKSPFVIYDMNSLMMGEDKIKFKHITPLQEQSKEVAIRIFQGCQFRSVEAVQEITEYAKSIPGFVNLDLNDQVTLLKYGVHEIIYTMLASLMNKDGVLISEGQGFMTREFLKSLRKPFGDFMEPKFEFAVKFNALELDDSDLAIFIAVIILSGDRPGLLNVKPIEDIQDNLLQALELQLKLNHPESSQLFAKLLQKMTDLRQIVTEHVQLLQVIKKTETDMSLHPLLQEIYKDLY

[2] = biological target: T2, Peroxisome proliferator-activated receptor alpha (Homo sapiens, UniProt Q07869); assay: Agonist activity at human PPARalpha ligand binding domain expressed in COS-1 cells co-transfected with Gal4 after 24 hrs by luciferase reporter gene assay; format: cell-based
T2 sequence (Q07869 whole entry): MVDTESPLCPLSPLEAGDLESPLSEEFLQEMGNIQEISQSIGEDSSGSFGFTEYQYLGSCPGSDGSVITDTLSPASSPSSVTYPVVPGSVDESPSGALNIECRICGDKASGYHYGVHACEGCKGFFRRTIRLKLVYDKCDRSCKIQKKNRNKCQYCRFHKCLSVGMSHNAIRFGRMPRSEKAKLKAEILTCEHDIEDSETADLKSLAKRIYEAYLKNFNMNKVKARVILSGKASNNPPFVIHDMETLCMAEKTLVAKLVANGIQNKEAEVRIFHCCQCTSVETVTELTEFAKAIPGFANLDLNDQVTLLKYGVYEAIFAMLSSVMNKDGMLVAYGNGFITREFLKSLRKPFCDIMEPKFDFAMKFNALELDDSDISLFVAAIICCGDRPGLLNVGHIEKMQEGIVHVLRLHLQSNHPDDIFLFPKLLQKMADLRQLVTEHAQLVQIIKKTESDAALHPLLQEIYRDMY

[3] = biological target: T3, Peroxisome proliferator-activated receptor delta (Homo sapiens, UniProt Q03181); assay: Agonist activity at human PPARdelta ligand binding domain expressed in COS-1 cells after 24 hrs by luciferase reporter gene-based luminometric analysis; format: cell-based
T3 sequence (Q03181 whole entry): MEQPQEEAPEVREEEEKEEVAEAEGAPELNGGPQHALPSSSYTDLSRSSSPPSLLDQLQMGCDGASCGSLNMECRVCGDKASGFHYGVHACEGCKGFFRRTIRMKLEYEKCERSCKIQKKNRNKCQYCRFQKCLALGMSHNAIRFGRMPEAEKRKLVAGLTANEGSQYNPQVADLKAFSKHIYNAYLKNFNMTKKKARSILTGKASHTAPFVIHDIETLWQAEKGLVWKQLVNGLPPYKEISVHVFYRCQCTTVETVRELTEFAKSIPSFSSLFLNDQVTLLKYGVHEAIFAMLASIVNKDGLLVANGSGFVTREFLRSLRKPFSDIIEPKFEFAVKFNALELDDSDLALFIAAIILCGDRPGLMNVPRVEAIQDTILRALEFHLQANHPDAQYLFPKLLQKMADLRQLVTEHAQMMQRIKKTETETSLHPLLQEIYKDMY

[4] = Induction of [14C]oleic acid oxidation in a human myotubes after 4 days by beta liquid scintillation counting; format: functional
How it was run: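 Satellite cells from human abdominal muscle biopsies of healthy donors, differentiated to myotubes for 7 days in DMEM (5.5 mM glucose) with 2% FCS and 25 pM insulin. Then [1-14C]oleic acid (1 µCi/mL, 100 µM) in DPBS with 10 mM HEPES and 1 mM L-carnitine, 4 h at 37 °C. Trapped CO2 counted by scintillation, normalized to protein. EC50 from three independent experiments in quadruplicate, mean ± SD.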

Row | Structure (SMILES) | EC50 [1] [nM] | EC50 [2] [nM] | EC50 [3] [nM] | EC50 [4] [nM]
1 | CC/C=C\C/C=C\C/C=C\C/C=C\CC/C=C/C=C/C(=O)O | > 1000 | 32 | > 1000 | –
2 | Cc1cc(SCc2sc(-c3ccc(C(F)(F)F)cc3)nc2C)ccc1OC(F)C(=O)O (racemic) | > 1000 | 560 | 55 | 3.7
3 | CCc1cc(SCc2sc(-c3ccc(C(F)(F)F)cc3)nc2C)ccc1OC(F)C(=O)O (racemic) | > 1000 | 710 | 290 | 5
4 | Cc1nc(-c2ccc(C(F)(F)F)cc2)sc1CSc1ccc(OC(F)C(=O)O)c(C(C)C)c1 (racemic) | > 1000 | 735 | 580 | 31.4
5 | Cc1cc(SCc2sc(-c3ccc(C(F)(F)F)cc3)nc2C)ccc1OCC(=O)O [GW501516] | – | – | – | 0.03
6 | CN(CCOc1ccc(CC2SC(=O)NC2=O)cc1)c1ccccn1 (configuration not stated) [ROSIGLITAZONE] | – | – | – | > 1000

From ChEMBL document CHEMBL1926536, “Synthesis, molecular modeling studies and biological evaluation of fluorine substituted analogs of GW 501516” (Bioorg Med Chem, 2011)
